Measurements from ChEMBL document CHEMBL3243962, “Antileukemic activity of derivatives of 1,2-dimethyl-3,4-bis(hydroxymethyl)-5-phenylpyrrole bis(N-methylcarbamate)” (J Med Chem, 1979).
Activity calls are given as the source filed them.

Assays:
Staphylococcus aureus = test: Antimicrobial activity against Staphylococcus aureus ATCC 25923 at 1 mg after 24 hrs by disk sensitivity assay; assay type: functional, organism-based
In short: (§1)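 Bacteria grown 24 h in trypticase soy broth; 1 mL used to seed a lawn on trypticase soy agar. Sterile 6 mm paper disks carrying 1 mg test compound placed on agar, incubated 24 h at 37 °C, then zone of inhibition around each disk measured.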

Enterobacter cloacae = test: Antimicrobial activity against Enterobacter cloacae ATCC 23355 at 1 mg after 24 hrs by disk sensitivity assay; assay type: functional, organism-based; in short: as §1
Mus musculus [1] = test: Toxicity in mouse P388 cells allografted CD2F1 mouse assessed as mouse survival at 12.5 mg/kg, ip of total 9 doses starting 24 hrs post tumor inoculation measured on day 5 of inoculation relative to control; assay type: organism-based; set-up: dose 12.5 mg/kg, route intraperitoneal; details: in vivo
In short: (§2)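 Male CD2F1 mice bearing ip P388 leukemia (6×10^6 cells) were dosed ip with nine daily doses in distilled water–Tween 80 suspension, starting 24 h after inoculation. Survivors per group of 6 were counted on day 5, i.e. 4 days after the first dose. Body-weight change of treated minus control mice was also recorded.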

P388 [2] = test: Antitumor activity against mouse P388 cells allografted in CD2F1 mouse assessed as increase in mouse survival at 25 mg/kg, ip of total 9 doses starting 24 hrs post tumor inoculation measured on day 5 of inoculation relative to control; assay type: functional; details: route intraperitoneal
In short: (§3)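 Male CD2F1 mice inoculated ip with 6×10^6 P388 leukemia cells. Dosing was ip as a suspension in distilled water–Tween 80, nine daily doses starting 24 h after inoculation. Activity was read as median survival time of treated vs control mice (% T/C); % T/C ≥ 120 was considered significant. Groups were 6 mice.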

Mus musculus [3] = test: Toxicity in mouse P388 cells allografted CD2F1 mouse assessed as body weight loss at 100 mg/kg, ip of total 9 doses starting 24 hrs post tumor inoculation measured on day 5 of inoculation relative to control; assay type: organism-based; set-up: dose 100 mg/kg, route intraperitoneal; details: in vivo
In short: (§4)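 Male CD2F1 mice inoculated ip with 6×10^6 P388 leukemia cells. Compounds given ip as distilled water–Tween 80 suspension, nine daily doses starting 24 h after inoculation; six mice per dose group. Treated-minus-control body-weight change (T − C) and toxicity-day survivors recorded on day 5 (4 days after first dose).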

P388 [4] = test: Antitumor activity against mouse P388 cells allografted in CD2F1 mouse assessed as increase in mouse survival at 12.5 mg/kg, ip of total 9 doses starting 24 hrs post tumor inoculation measured on day 5 of inoculation relative to control; assay type: functional; details: route intraperitoneal; in short: as §3
Mus musculus [5] = test: Toxicity in mouse P388 cells allografted CD2F1 mouse assessed as mouse survival at 6.25 mg/kg, ip of total 9 doses starting 24 hrs post tumor inoculation measured on day 5 of inoculation relative to control; assay type: organism-based; set-up: dose 6.25 mg/kg, route intraperitoneal; details: in vivo; in short: as §2
[6] = tested on: Staphylococcus epidermidis; test: Antimicrobial activity against Staphylococcus epidermidis ATCC 12228 at 1 mg after 24 hrs by disk sensitivity assay; assay type: functional, organism-based; in short: as §1
P388 [7] = test: Antitumor activity against mouse P388 cells allografted in CD2F1 mouse assessed as increase in mouse survival at 50 mg/kg, ip of total 9 doses starting 24 hrs post tumor inoculation measured on day 5 of inoculation relative to control; assay type: functional; details: route intraperitoneal; in short: as §3
P388 [8] = test: Antitumor activity against mouse P388 cells allografted in CD2F1 mouse assessed as increase in mouse survival at 6.25 mg/kg, ip of total 9 doses starting 24 hrs post tumor inoculation measured on day 5 of inoculation relative to control; assay type: functional; details: route intraperitoneal; in short: as §3
Proteus vulgaris = test: Antimicrobial activity against Proteus vulgaris ATCC 6380 at 1 mg after 24 hrs by disk sensitivity assay; assay type: functional, organism-based; in short: as §1
Serratia marcescens = test: Antimicrobial activity against Serratia marcescens ATCC 8100 at 1 mg after 24 hrs by disk sensitivity assay; assay type: functional, organism-based; in short: as §1
Klebsiella pneumoniae = test: Antimicrobial activity against Klebsiella pneumoniae ATCC 23357 at 1 mg after 24 hrs by disk sensitivity assay; assay type: functional, organism-based; in short: as §1
Salmonella typhimurium = test: Antimicrobial activity against Salmonella typhimurium ATCC 14028 at 1 mg after 24 hrs by disk sensitivity assay; assay type: functional, organism-based; details: Salmonella enterica subsp. enterica serovar Typhimurium; in short: as §1
Mus musculus [9] = test: Toxicity in mouse P388 cells allografted CD2F1 mouse assessed as body weight loss at 6.25 mg/kg, ip of total 9 doses starting 24 hrs post tumor inoculation measured on day 5 of inoculation relative to control; assay type: organism-based; set-up: dose 6.25 mg/kg, route intraperitoneal; details: in vivo; in short: as §4
Escherichia coli = test: Antimicrobial activity against Escherichia coli ATCC 25922 at 1 mg after 24 hrs by disk sensitivity assay; assay type: functional, organism-based; in short: as §1
Mus musculus [10] = test: Toxicity in mouse P388 cells allografted CD2F1 mouse assessed as body weight loss at 25 mg/kg, ip of total 9 doses starting 24 hrs post tumor inoculation measured on day 5 of inoculation relative to control; assay type: organism-based; set-up: dose 25 mg/kg, route intraperitoneal; details: in vivo; in short: as §4
Mus musculus [11] = test: Toxicity in mouse P388 cells allografted CD2F1 mouse assessed as body weight loss at 50 mg/kg, ip of total 9 doses starting 24 hrs post tumor inoculation measured on day 5 of inoculation relative to control; assay type: organism-based; set-up: dose 50 mg/kg, route intraperitoneal; details: in vivo; in short: as §4
Mus musculus [12] = test: Toxicity in mouse P388 cells allografted CD2F1 mouse assessed as mouse survival at 25 mg/kg, ip of total 9 doses starting 24 hrs post tumor inoculation measured on day 5 of inoculation relative to control; assay type: organism-based; set-up: dose 25 mg/kg, route intraperitoneal; details: in vivo; in short: as §2
Mus musculus [13] = test: Toxicity in mouse P388 cells allografted CD2F1 mouse assessed as body weight loss at 12.5 mg/kg, ip of total 9 doses starting 24 hrs post tumor inoculation measured on day 5 of inoculation relative to control; assay type: organism-based; set-up: dose 12.5 mg/kg, route intraperitoneal; details: in vivo; in short: as §4
P388 [14] = test: Antitumor activity against mouse P388 cells allografted in CD2F1 mouse assessed as increase in mouse survival at 100 mg/kg, ip of total 9 doses starting 24 hrs post tumor inoculation measured on day 5 of inoculation relative to control; assay type: functional; details: route intraperitoneal; in short: as §3
Mus musculus [15] = test: Toxicity in mouse P388 cells allografted CD2F1 mouse assessed as mouse survival at 50 mg/kg, ip of total 9 doses starting 24 hrs post tumor inoculation measured on day 5 of inoculation relative to control; assay type: organism-based; set-up: dose 50 mg/kg, route intraperitoneal; details: in vivo; in short: as §2
Mus musculus [16] = test: Toxicity in mouse P388 cells allografted CD2F1 mouse assessed as mouse survival at 100 mg/kg, ip of total 9 doses starting 24 hrs post tumor inoculation measured on day 5 of inoculation relative to control; assay type: organism-based; set-up: dose 100 mg/kg, route intraperitoneal; details: in vivo; in short: as §2

Row | SMILES | Activity (Staphylococcus aureus) | Activity (Mus musculus [1]) | T/C (P388 [2]) [%] | Activity (Mus musculus [3]) [g] | T/C (P388 [4]) [%] | Activity (Mus musculus [5]) | Activity [6] | T/C (P388 [7]) [%] | T/C (P388 [8]) [%] | Activity (Mus musculus [9]) [g] | Activity (Mus musculus [10]) [g] | Activity (Mus musculus [11]) [g] | Activity (Mus musculus [12]) | Activity (Mus musculus [13]) [g] | Activity (Mus musculus [15]) | Activity (Mus musculus [16]) | further results
1 | CNC(=O)OCc1c(COC(=O)NC)c(-c2ccc(C(C)(C)C)cc2)n(C)c1C | inactive | Non-toxic | 158 | 4.4 | 155 | Non-toxic | inactive | 97 | 152 | 2 | 4 | 5.1 | Non-toxic | 3.8 |  |  | Activity (Enterobacter cloacae): inactive; Activity (Proteus vulgaris): inactive; Activity (Serratia marcescens): inactive; Activity (Klebsiella pneumoniae): inactive; Activity (Salmonella typhimurium): inactive; Activity (Escherichia coli): inactive
2 | CNC(=O)OCc1c(COC(=O)NC)c(-c2ccc(N)cc2)n(C)c1C |  | Non-toxic | 100 | 3.5 | 98 | Non-toxic |  | 119 | 92 | 0.7 | 0.4 | 2.5 |  | 0.1 | Non-toxic |  | T/C (P388 [14]): 135%
3 | CNC(=O)OCc1c(COC(=O)NC)c(-c2ccc(F)cc2)n(C)c1C | Active | Non-toxic | 150 | 1.8 | 130 | Non-toxic | Active | 132 | 134 | 2.4 | 3.9 | 5.1 | Non-toxic | 4.3 | Non-toxic | Toxic | 
4 | CNC(=O)OCc1c(COC(=O)NC)c(-c2ccc(Cl)cc2)n(C)c1C |  | Non-toxic | 153 | 7.5 | 155 | Non-toxic |  | 165 | 155 | 3.4 | 4.4 | 5.7 | Non-toxic | 3.2 | Non-toxic |  | 
5 | CNC(=O)OCc1c(COC(=O)NC)c(-c2ccc(C)cc2)n(C)c1C |  | Non-toxic | 144 | 1.8 | 144 | Non-toxic |  |  | 138 | 1.4 | 3.4 | 4.5 | Non-toxic | 3.2 |  | Toxic | 
